Measurements published in ChEMBL document CHEMBL5058577, “EUbOPEN Chemogenomics Library 2 (Multiplex)” (2022).

Tested on: Fibroblast
Test: Multiplex assay against human fibroblast
Format: toxicity, cell-based
Summary of the method: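 Cells were classed with CellPathfinder machine-learning gating, first as Hoechst high-intensity objects or normal cells, then (normal cells) as healthy, pyknosed or fragmented nuclei, and finally (pyknosed cells) as mitotic or apoptotic. Staining of live cells at seeding used Hoechst33342, BioTracker Green Microtubule Cytoskeleton Dye, MitoTracker Red and Annexin V Alexa Fluor 680, with imaging on a CQ1 microscope at 37°C and 5% CO2 after compound addition. Tubulin, mitochondrial-mass and membrane-permeability phenotypes are per cents of healthy-nucleus cells.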

[1] = 12 h, 1 µM, compound concentration 1 uM, replicate 1
[2] = 12 h, 1 µM, compound concentration 1 uM, replicate 2
[3] = 12 h, 10 µM, compound concentration 10 uM, replicate 1
[4] = 12 h, 10 µM, compound concentration 10 uM, replicate 2
[5] = 24 h, 1 µM, compound concentration 1 uM, replicate 1
[6] = 24 h, 1 µM, compound concentration 1 uM, replicate 2
[7] = 24 h, 10 µM, compound concentration 10 uM, replicate 1
[8] = 24 h, 10 µM, compound concentration 10 uM, replicate 2
[9] = 48 h, 1 µM, compound concentration 1 uM, replicate 1
[10] = 48 h, 1 µM, compound concentration 1 uM, replicate 2
[11] = 48 h, 10 µM, compound concentration 10 uM, replicate 1
[12] = 48 h, 10 µM, compound concentration 10 uM, replicate 2

## CC(F)(F)CN1CCOc2c(nn(-c3ccccc3Cl)c2-c2ccc(Cl)cc2)C1=O
[1]
  Population Apoptotic (%): 42%
  Population Healthy Nuclei (%): 66%
  Population Hoechst High Intensity Objects (%): 0%
  Population Mitochondria Different-Phenotype (%): 4%
  Population Mitotic Cells (%): 57%
  Population Normal (%): 99%
  Population Pyknosed Nuclei (%): 15%
  Total Cell Count: 125
[2]
  Population Apoptotic (%): 31%
  Population Healthy Nuclei (%): 48%
  Population Mitochondria Different-Phenotype (%): 10%
  Population Mitotic Cells (%): 68%
  Population Normal (%): 93%
  Population Pyknosed Nuclei (%): 25%
  Population Tubulin-Different-Phenotype (%): 61%
  Total Cell Count: 122
[3]
  Population Apoptotic (%): 47%
  Population Healthy Nuclei (%): 66%
  Population Hoechst High Intensity Objects (%): 1%
  Population Mitochondria Different-Phenotype (%): 19%
  Population Mitotic Cells (%): 52%
  Population Normal (%): 98%
  Population Pyknosed Nuclei (%): 17%
  Population Tubulin-Different-Phenotype (%): 49%
  Total Cell Count: 109
[4]
  Population Apoptotic (%): 30%
  Population Healthy Nuclei (%): 53%
  Population Hoechst High Intensity Objects (%): 5%
  Population Mitochondria Different-Phenotype (%): 8%
  Population Mitotic Cells (%): 70%
  Population Normal (%): 94%
  Population Pyknosed Nuclei (%): 15%
  Population Tubulin-Different-Phenotype (%): 57%
  Total Cell Count: 134
[5]
  Population Apoptotic (%): 61%
  Population Healthy Nuclei (%): 65%
  Population Hoechst High Intensity Objects (%): 1%
  Population Mitochondria Different-Phenotype (%): 2%
  Population Mitotic Cells (%): 38%
  Population Normal (%): 98%
  Population Pyknosed Nuclei (%): 15%
  Total Cell Count: 119
[6]
  Population Apoptotic (%): 64%
  Population Healthy Nuclei (%): 52%
  Population Hoechst High Intensity Objects (%): 4%
  Population Mitochondria Different-Phenotype (%): 10%
  Population Mitotic Cells (%): 36%
  Population Normal (%): 95%
  Population Pyknosed Nuclei (%): 20%
  Population Tubulin-Different-Phenotype (%): 75%
  Total Cell Count: 129
[7]
  Population Apoptotic (%): 33%
  Population Healthy Nuclei (%): 65%
  Population Hoechst High Intensity Objects (%): 0%
  Population Mitochondria Different-Phenotype (%): 26%
  Population Mitotic Cells (%): 66%
  Population Normal (%): 99%
  Population Pyknosed Nuclei (%): 10%
  Population Tubulin-Different-Phenotype (%): 58%
  Total Cell Count: 111
[8]
  Population Apoptotic (%): 35%
  Population Healthy Nuclei (%): 54%
  Population Hoechst High Intensity Objects (%): 1%
  Population Mitochondria Different-Phenotype (%): 10%
  Population Mitotic Cells (%): 64%
  Population Normal (%): 98%
  Population Pyknosed Nuclei (%): 14%
  Population Tubulin-Different-Phenotype (%): 60%
  Total Cell Count: 121
[9]
  Population Apoptotic (%): 56%
  Population Healthy Nuclei (%): 63%
  Population Hoechst High Intensity Objects (%): 1%
  Population Mitochondria Different-Phenotype (%): 2%
  Population Mitotic Cells (%): 43%
  Population Normal (%): 98%
  Population Pyknosed Nuclei (%): 11%
  Population Tubulin-Different-Phenotype (%): 35%
  Total Cell Count: 136
[10]
  Population Apoptotic (%): 40%
  Population Healthy Nuclei (%): 53%
  Population Hoechst High Intensity Objects (%): 4%
  Population Mitochondria Different-Phenotype (%): 21%
  Population Mitotic Cells (%): 60%
  Population Normal (%): 95%
  Population Pyknosed Nuclei (%): 7%
  Population Tubulin-Different-Phenotype (%): 72%
  Total Cell Count: 135
[11]
  Population Apoptotic (%): 78%
  Population Healthy Nuclei (%): 56%
  Population Hoechst High Intensity Objects (%): 1%
  Population Mitochondria Different-Phenotype (%): 22%
  Population Mitotic Cells (%): 21%
  Population Normal (%): 98%
  Population Pyknosed Nuclei (%): 11%
  Total Cell Count: 120
[12]
  Population Apoptotic (%): 54%
  Population Healthy Nuclei (%): 54%
  Population Mitochondria Different-Phenotype (%): 7%
  Population Mitotic Cells (%): 45%
  Population Pyknosed Nuclei (%): 7%
  Population Tubulin-Different-Phenotype (%): 57%
  Total Cell Count: 141
